From ChEMBL document CHEMBL4257553, “Novel organophosphorus aminopyrimidines as unique structural DNA-targeting membrane active inhibitors towards drug-resistant methicillin-resistant Staphylococcus aureus” (Medchemcomm, 2018)
≈ marks a conversion by molar mass, not a printed value.

Columns and labels:
Format in all cases: functional
Staphylococcus aureus [1] = assay: Antibacterial activity against methicillin resistant Staphylococcus aureus after 24 hrs by microbroth dilution method
Method in brief: (§1)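 Tested by CLSI-standard broth microdilution against a panel of eleven bacterial strains, Gram-positive and Gram-negative, including MRSA.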

Staphylococcus aureus [2] = assay: Antibacterial activity against Staphylococcus aureus ATCC 25923 after 24 hrs by microbroth dilution method; details: ATCC 25923, 24 h; method in brief: as §1
Escherichia coli [3] = assay: Antibacterial activity against Escherichia coli after 24 hrs by microbroth dilution method; method in brief: as §1
Pseudomonas aeruginosa [4] = assay: Antibacterial activity against Pseudomonas aeruginosa ATCC 27853 after 24 hrs by microbroth dilution method; details: ATCC 27853, 24 h; method in brief: as §1
Aspergillus fumigatus [5] = assay: Antifungal activity against Aspergillus fumigatus after 24 hrs by microbroth dilution method
Escherichia coli [6] = assay: Antibacterial activity against Escherichia coli ATCC 25922 after 24 hrs by microbroth dilution method; details: ATCC 25922, 24 h; method in brief: as §1
Acinetobacter baumannii = assay: Antibacterial activity against Acinetobacter baumannii after 24 hrs by microbroth dilution method; method in brief: as §1
Klebsiella pneumoniae = assay: Antibacterial activity against Klebsiella pneumoniae after 24 hrs by microbroth dilution method; method in brief: as §1
Enterococcus faecalis = assay: Antibacterial activity against Enterococcus faecalis after 24 hrs by microbroth dilution method; method in brief: as §1
Aspergillus fumigatus [7] = assay: Potency index, ratio of fluconazole MIC to compound MIC for antifungal activity against Aspergillus fumigatus
Pseudomonas aeruginosa [8] = assay: Antibacterial activity against Pseudomonas aeruginosa after 24 hrs by microbroth dilution method; method in brief: as §1
Staphylococcus aureus [9] = assay: Antibacterial activity against Staphylococcus aureus after 24 hrs by microbroth dilution method; method in brief: as §1
Staphylococcus aureus [10] = assay: Antibacterial activity against Staphylococcus aureus ATCC 29213 after 24 hrs by microbroth dilution method; details: ATCC 29213, 24 h; method in brief: as §1
Candida albicans = assay: Antifungal activity against Candida albicans ATCC 90023 after 24 hrs by microbroth dilution method; details: ATCC 90023, 24 h

| SMILES | MIC (Staphylococcus aureus [1]) | MIC (Staphylococcus aureus [2]) | MIC (Escherichia coli [3]) | MIC (Pseudomonas aeruginosa [4]) | MIC (Aspergillus fumigatus [5]) | MIC (Escherichia coli [6]) | MIC (Acinetobacter baumannii) | MIC (Klebsiella pneumoniae) | MIC (Enterococcus faecalis) | Ratio (Aspergillus fumigatus [7]) | MIC (Pseudomonas aeruginosa [8]) | MIC (Staphylococcus aureus [9]) | MIC (Staphylococcus aureus [10]) | MIC (Candida albicans) |
| --- | --- | --- | --- | --- | --- | --- | --- | --- | --- | --- | --- | --- | --- | --- |
| CCOP(=O)(OCC)C(Nc1ncccn1)c1ccc(Cl)cc1Cl (stereo not given) | 8 µg/mL (≈ 20.5 µM) | 8 µg/mL (≈ 20.5 µM) | 256 µg/mL (≈ 656 µM) | 8 µg/mL (≈ 20.5 µM) | > 16 µg/mL | 16 µg/mL (≈ 41 µM) | 64 µg/mL (≈ 164 µM) | 64 µg/mL (≈ 164 µM) | 32 µg/mL (≈ 82 µM) | 16 | 64 µg/mL (≈ 164 µM) | 64 µg/mL (≈ 164 µM) | 64 µg/mL (≈ 164 µM) | 8 µg/mL (≈ 20.5 µM) |
| CCn1cc(C(=O)O)c(=O)c2cc(F)c(N3CCNCC3)cc21 [NORFLOXACIN] | 8 µg/mL (≈ 25.1 µM) | 1 µg/mL (≈ 3.13 µM) | 16 µg/mL (≈ 50.1 µM) | 0.5 µg/mL (≈ 1.57 µM) |  | 8 µg/mL (≈ 25.1 µM) | 8 µg/mL (≈ 25.1 µM) | 4 µg/mL (≈ 12.5 µM) | 4 µg/mL (≈ 12.5 µM) |  | 2 µg/mL (≈ 6.26 µM) | 0.5 µg/mL (≈ 1.57 µM) | 2 µg/mL (≈ 6.26 µM) |  |
| O=P(O)(O)C(Nc1ncccn1)c1ccc(F)cc1 (stereo not given) | 128 µg/mL (≈ 452 µM) | 128 µg/mL (≈ 452 µM) | 256 µg/mL (≈ 904 µM) | 128 µg/mL (≈ 452 µM) | > 16 µg/mL | 128 µg/mL (≈ 452 µM) | 256 µg/mL (≈ 904 µM) | 256 µg/mL (≈ 904 µM) | 256 µg/mL (≈ 904 µM) | 16 | 256 µg/mL (≈ 904 µM) | 256 µg/mL (≈ 904 µM) | 256 µg/mL (≈ 904 µM) |  |
| CCOP(=O)(OCC)C(Nc1ncccn1)c1ccc(F)cc1 (stereo not given) | 256 µg/mL (≈ 754 µM) | 64 µg/mL (≈ 189 µM) | 256 µg/mL (≈ 754 µM) | 64 µg/mL (≈ 189 µM) | > 16 µg/mL | 256 µg/mL (≈ 754 µM) | 128 µg/mL (≈ 377 µM) | 128 µg/mL (≈ 377 µM) | 64 µg/mL (≈ 189 µM) | 16 | 128 µg/mL (≈ 377 µM) | 256 µg/mL (≈ 754 µM) | 256 µg/mL (≈ 754 µM) |  |
| CCOP(=O)(OCC)C(Nc1ncccn1)c1ccc(C)cc1 (stereo not given) | 128 µg/mL (≈ 382 µM) | 16 µg/mL (≈ 47.7 µM) | 256 µg/mL (≈ 763 µM) | 64 µg/mL (≈ 191 µM) | > 16 µg/mL | 128 µg/mL (≈ 382 µM) | 128 µg/mL (≈ 382 µM) | 128 µg/mL (≈ 382 µM) | 8 µg/mL (≈ 23.9 µM) | 16 | 256 µg/mL (≈ 763 µM) | 256 µg/mL (≈ 763 µM) | 256 µg/mL (≈ 763 µM) |  |
| CCCCc1nc(Cl)c(C(Nc2ncccn2)P(=O)(OCC)OCC)n1CC (stereo not given) | 256 µg/mL (≈ 596 µM) | 128 µg/mL (≈ 298 µM) | 256 µg/mL (≈ 596 µM) | 256 µg/mL (≈ 596 µM) | > 16 µg/mL | 256 µg/mL (≈ 596 µM) | 256 µg/mL (≈ 596 µM) | 128 µg/mL (≈ 298 µM) | 64 µg/mL (≈ 149 µM) | 16 | 256 µg/mL (≈ 596 µM) | 512 µg/mL (≈ 1190 µM) | 256 µg/mL (≈ 596 µM) |  |
| CCOP(=O)(OCC)C(Nc1ncccn1)c1ccccc1Cl (stereo not given) | 8 µg/mL (≈ 22.5 µM) | 128 µg/mL (≈ 360 µM) | 256 µg/mL (≈ 720 µM) | 128 µg/mL (≈ 360 µM) | > 16 µg/mL | 64 µg/mL (≈ 180 µM) | 128 µg/mL (≈ 360 µM) | 32 µg/mL (≈ 89.9 µM) | 128 µg/mL (≈ 360 µM) | 16 | 128 µg/mL (≈ 360 µM) | 128 µg/mL (≈ 360 µM) | 128 µg/mL (≈ 360 µM) |  |
| CCOP(=O)(OCC)C(Nc1ncccn1)c1ccc([N+](=O)[O-])cc1 (stereo not given) | 128 µg/mL (≈ 349 µM) | 8 µg/mL (≈ 21.8 µM) | 256 µg/mL (≈ 699 µM) | 16 µg/mL (≈ 43.7 µM) | > 16 µg/mL | 128 µg/mL (≈ 349 µM) | 128 µg/mL (≈ 349 µM) | 256 µg/mL (≈ 699 µM) | 32 µg/mL (≈ 87.4 µM) | 16 | 256 µg/mL (≈ 699 µM) | 256 µg/mL (≈ 699 µM) | 256 µg/mL (≈ 699 µM) |  |
| CCOP(=O)(OCC)C(Nc1ncccn1)c1c[nH]c2ccccc12 (stereo not given) | 4 µg/mL (≈ 11.1 µM) | 256 µg/mL (≈ 710 µM) | 256 µg/mL (≈ 710 µM) | 256 µg/mL (≈ 710 µM) | > 16 µg/mL | 256 µg/mL (≈ 710 µM) | 128 µg/mL (≈ 355 µM) | 64 µg/mL (≈ 178 µM) | 256 µg/mL (≈ 710 µM) | 16 | 256 µg/mL (≈ 710 µM) | 256 µg/mL (≈ 710 µM) | 128 µg/mL (≈ 355 µM) |  |
| CCOP(=O)(OCC)C(Nc1ncccn1)c1ccc(Cl)cc1 (stereo not given) | 64 µg/mL (≈ 180 µM) | 64 µg/mL (≈ 180 µM) | 512 µg/mL (≈ 1440 µM) | 8 µg/mL (≈ 22.5 µM) | > 16 µg/mL | 256 µg/mL (≈ 720 µM) | 128 µg/mL (≈ 360 µM) | 128 µg/mL (≈ 360 µM) | 32 µg/mL (≈ 89.9 µM) | 16 | 256 µg/mL (≈ 720 µM) | 256 µg/mL (≈ 720 µM) | 256 µg/mL (≈ 720 µM) | 8 µg/mL (≈ 22.5 µM) |
